What all share (format): functional
Assay [1] deals with Mus musculus. Kind of assay: Analgesic activity in Wistar Albino mouse at 10 mg/kg, po after 3 hrs by tail-flick technique. The gist of the method:
(§1)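 Tail-flick in Wistar albino mice (25–35 g, either sex, randomly selected), compound given orally as suspension in 1% carboxymethyl cellulose; six animals per group. Reaction time read before dosing and after dosing, cut-off 10 s. Percent analgesic activity = (T2 − T1)/(10 − T1) × 100, T1/T2 being pre/post reaction times; mean of n = 6, one-way ANOVA versus control.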

The subject of assay [2] is Mus musculus. Kind of assay: Analgesic activity in Wistar Albino mouse at 20 mg/kg, po after 30 mins by tail-flick technique. The method in brief:
as §1

The subject of assay [3] is Mus musculus. Kind of assay: Analgesic activity in Wistar Albino mouse at 20 mg/kg, po after 1 hr by tail-flick technique. The gist of the method:
as §1

In assay [4] the test system is Mus musculus. Kind of assay: Analgesic activity in Wistar Albino mouse at 20 mg/kg, po after 2 hrs by tail-flick technique. The method in brief:
as §1

The test system of assay [5] is Mus musculus. Put plainly: Analgesic activity in Wistar Albino mouse at 20 mg/kg, po after 3 hrs by tail-flick technique. The method in brief:
as §1

Assay [6] has as its system Rattus norvegicus. Kind of assay: Anti-inflammatory activity against Carrageenan-induced paw oedema rat model at 10 mg/kg after 30 mins. The method in brief:
(§2)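 Rat carrageenan paw oedema; compound dosed orally as suspension in 1% carboxymethyl cellulose, six rats per group. Paw volume by mercury displacement plethysmography immediately before and at the stated time after carrageenan injection. Percent oedema inhibition computed from pre/post paw volumes of treated versus vehicle-control rats; one-way ANOVA versus control.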
In general terms: The carrageenan paw model is a standard test of acute inflammation.

In assay [7] the test system is Rattus norvegicus. Kind of assay: Anti-inflammatory activity against Carrageenan-induced paw oedema rat model at 10 mg/kg after 1 hr. The method in brief:
as §2

In assay [8] the test system is Rattus norvegicus. Kind of assay: Anti-inflammatory activity against Carrageenan-induced paw oedema rat model at 10 mg/kg after 2 hrs. The method in brief:
as §2

The test system of assay [9] is Rattus norvegicus. Put plainly: Anti-inflammatory activity against Carrageenan-induced paw oedema rat model at 10 mg/kg after 3 hrs. The method in brief: as §2
The subject of assay [10] is Rattus norvegicus. Kind of assay: Anti-inflammatory activity against Carrageenan-induced paw oedema rat model at 20 mg/kg after 30 min. The gist of the method:
as §2

In assay [11] the test system is Rattus norvegicus. Kind of assay: Anti-inflammatory activity against Carrageenan-induced paw oedema rat model at 20 mg/kg after 1 hr. The gist of the method:
as §2

Assay [12] deals with Rattus norvegicus. Kind of assay: Anti-inflammatory activity against Carrageenan-induced paw oedema rat model at 20 mg/kg after 2 hrs. The method in brief:
as §2

Assay [13] relates to Rattus norvegicus. Kind of assay: Anti-inflammatory activity against Carrageenan-induced paw oedema rat model at 20 mg/kg after 3 hrs. The gist of the method:
as §2

For assay [14], the system named is Mus musculus. Kind of assay: Analgesic activity in Wistar Albino mouse at 10 mg/kg, po after 30 mins by tail-flick technique. The method in brief:
as §1

Assay [15] relates to Mus musculus. Put plainly: Analgesic activity in Wistar Albino mouse at 10 mg/kg, po after 1 hr by tail-flick technique. The method in brief:
as §1

Assay [16] relates to Mus musculus. Kind of assay: Analgesic activity in Wistar Albino mouse at 10 mg/kg, po after 2 hrs by tail-flick technique. The gist of the method: as §1

Each structure is given as a SMILES string.

For `O=c1c2ccccc2nc(N/N=C\c2ccccc2[N+](=O)[O-])n1-c1ccccc1`, the Activity in the assay with Mus musculus [1] was 30%; in the assay with Mus musculus [2], 42%; in the assay with Mus musculus [3], 46%; in the assay on Mus musculus [4], 49%; with Mus musculus [5], 39%; in the assay with Rattus norvegicus [6], 27%. The Activity with Rattus norvegicus [7] came out at 29%; in the assay with Rattus norvegicus [8] it was 34%; in the assay on Rattus norvegicus [9], 22%; with Rattus norvegicus [10] it was 32%; in the assay with Rattus norvegicus [11], 33%; with Rattus norvegicus [12], 36%. The Activity with Rattus norvegicus [13] worked out at 30%; with Mus musculus [14], 35%; in the assay with Mus musculus [15], 36%; with Mus musculus [16], 39%.
Regarding `Cc1ccc(/C=N\Nc2nc3ccccc3c(=O)n2-c2ccccc2)cc1`, the Activity in the assay on Mus musculus [1] is reported as 33%; in the assay with Mus musculus [2] it was 43%; in the assay with Mus musculus [3] it was 47%; in the assay with Mus musculus [4], 50%; in the assay on Mus musculus [5] it was 40%; in the assay with Rattus norvegicus [6], 28%. Also, the Activity with Rattus norvegicus [7] was 33%; in the assay on Rattus norvegicus [8], 34%; with Rattus norvegicus [9] it was 25%; with Rattus norvegicus [10] it was 38%; in the assay on Rattus norvegicus [11], 38%; in the assay on Rattus norvegicus [12], 43%. The Activity in the assay with Rattus norvegicus [13] is reported as 36%; with Mus musculus [14] it was 37%; in the assay with Mus musculus [15], 40%; in the assay with Mus musculus [16] it was 40%.
Turning to `O=c1c2ccccc2nc(NN=C2CCCCC2)n1-c1ccccc1`, the Activity stood at 25% with Mus musculus [1]; 50% with Mus musculus [2]; 51% in the assay on Mus musculus [3]; 53% with Mus musculus [4]; 37% in the assay with Mus musculus [5]; 29% in the assay on Rattus norvegicus [6]. Also, the Activity in the assay on Rattus norvegicus [7] was determined as 33%; in the assay with Rattus norvegicus [8], 36%; in the assay with Rattus norvegicus [9], 27%; in the assay with Rattus norvegicus [10], 39%; with Rattus norvegicus [11] it was 42%; in the assay with Rattus norvegicus [12], 42%. In addition, the Activity in the assay on Rattus norvegicus [13] was determined as 35%; in the assay on Mus musculus [14], 33%; with Mus musculus [15] it was 40%; in the assay on Mus musculus [16], 46%.
On to `COc1ccc(/C=N\Nc2nc3ccccc3c(=O)n2-c2ccccc2)cc1`, for which the Activity is listed as 30% in the assay on Mus musculus [1]; 42% with Mus musculus [2]; 49% in the assay on Mus musculus [3]; 50% with Mus musculus [4]; 29% with Mus musculus [5]; 28% with Rattus norvegicus [6]. For the same compound, the Activity came out at 30% in the assay on Rattus norvegicus [7]; 32% in the assay on Rattus norvegicus [8]; 24% in the assay on Rattus norvegicus [9]; 33% with Rattus norvegicus [10]; 37% in the assay with Rattus norvegicus [11]; 37% with Rattus norvegicus [12]. Besides, the Activity in the assay with Rattus norvegicus [13] is given as 30%; in the assay with Mus musculus [14], 38%; in the assay on Mus musculus [15] it was 42%; in the assay with Mus musculus [16] it was 43%.
For `C/C(=N\Nc1nc2ccccc2c(=O)n1-c1ccccc1)c1ccccc1`, the Activity in the assay on Mus musculus [1] is 29%; in the assay on Mus musculus [2], 50%; with Mus musculus [3], 53%; with Mus musculus [4], 57%; with Mus musculus [5] it was 36%; in the assay on Rattus norvegicus [6] it was 31%. In addition, the Activity with Rattus norvegicus [7] was 35%; in the assay on Rattus norvegicus [8], 38%; with Rattus norvegicus [9], 29%; in the assay with Rattus norvegicus [10] it was 38%; in the assay with Rattus norvegicus [11], 42%; in the assay with Rattus norvegicus [12], 46%. Also, the Activity is reported as 33% in the assay with Rattus norvegicus [13], 38% in the assay with Mus musculus [14], 43% in the assay with Mus musculus [15] and 43% with Mus musculus [16].
Take `CCC(CC)=NNc1nc2ccccc2c(=O)n1-c1ccccc1`: the Activity turned out to be 41% with Mus musculus [1]; 63% in the assay on Mus musculus [2]; 69% with Mus musculus [3]; 72% in the assay with Mus musculus [4]; 49% in the assay with Mus musculus [5]; 34% in the assay on Rattus norvegicus [6]. The Activity came to 35% in the assay with Rattus norvegicus [7]; 39% in the assay on Rattus norvegicus [8]; 32% in the assay on Rattus norvegicus [9]; 43% in the assay with Rattus norvegicus [10]; 52% with Rattus norvegicus [11]; 56% with Rattus norvegicus [12]. The Activity is on record as 36% with Rattus norvegicus [13], 49% in the assay with Mus musculus [14], 55% with Mus musculus [15] and 58% in the assay with Mus musculus [16].
Consider `O=C1Nc2ccccc2/C1=N\Nc1nc2ccccc2c(=O)n1-c1ccccc1`, for which the Activity in the assay on Mus musculus [1] was 30%; in the assay with Mus musculus [2], 47%; with Mus musculus [3] it was 51%; in the assay with Mus musculus [4], 55%; with Mus musculus [5] it was 35%; in the assay on Rattus norvegicus [6], 27%. Further, the Activity in the assay with Rattus norvegicus [7] is on record as 30%; in the assay on Rattus norvegicus [8] it was 31%; in the assay on Rattus norvegicus [9], 23%; in the assay on Rattus norvegicus [10], 32%; in the assay with Rattus norvegicus [11], 36%; in the assay on Rattus norvegicus [12], 39%. The Activity with Rattus norvegicus [13] stood at 30%; in the assay with Mus musculus [14] it was 36%; with Mus musculus [15] it was 37%; with Mus musculus [16], 40%.
In the case of `CCC/C(C)=N/Nc1nc2ccccc2c(=O)n1-c1ccccc1`, the Activity with Mus musculus [1] worked out at 33%; with Mus musculus [2], 56%; in the assay on Mus musculus [3], 62%; in the assay on Mus musculus [4] it was 62%; with Mus musculus [5], 45%; with Rattus norvegicus [6] it was 35%. Besides, the Activity in the assay on Rattus norvegicus [7] amounted to 41%; in the assay with Rattus norvegicus [8], 42%; in the assay with Rattus norvegicus [9], 33%; in the assay on Rattus norvegicus [10] it was 46%; in the assay on Rattus norvegicus [11], 58%; in the assay on Rattus norvegicus [12], 60%. Besides, the Activity was 41% in the assay on Rattus norvegicus [13], 43% in the assay on Mus musculus [14], 48% in the assay with Mus musculus [15] and 50% with Mus musculus [16].
As for `O=c1c2ccccc2nc(N/N=C\c2ccc(Cl)cc2)n1-c1ccccc1`, the Activity in the assay with Mus musculus [1] was found to be 27%; in the assay with Mus musculus [2], 40%; in the assay with Mus musculus [3], 45%; in the assay with Mus musculus [4] it was 48%; in the assay on Mus musculus [5] it was 35%; with Rattus norvegicus [6], 26%. In addition, the Activity came to 28% in the assay with Rattus norvegicus [7]; 30% in the assay on Rattus norvegicus [8]; 23% in the assay with Rattus norvegicus [9]; 29% in the assay with Rattus norvegicus [10]; 32% in the assay on Rattus norvegicus [11]; 37% in the assay with Rattus norvegicus [12]. Further, the Activity worked out at 25% with Rattus norvegicus [13], 32% in the assay with Mus musculus [14], 34% in the assay with Mus musculus [15] and 42% in the assay with Mus musculus [16].
As to `O=c1c2ccccc2nc(N/N=C\c2ccccc2Cl)n1-c1ccccc1`, the Activity in the assay on Mus musculus [1] is 25%; with Mus musculus [2] it was 37%; in the assay on Mus musculus [3] it was 39%; in the assay with Mus musculus [4] it was 42%; in the assay with Mus musculus [5], 36%; in the assay with Rattus norvegicus [6] it was 21%. In addition, the Activity in the assay on Rattus norvegicus [7] stood at 24%; in the assay with Rattus norvegicus [8], 26%; in the assay with Rattus norvegicus [9], 20%; in the assay on Rattus norvegicus [10], 27%; with Rattus norvegicus [11], 32%; in the assay on Rattus norvegicus [12], 35%. The Activity was found to be 25% with Rattus norvegicus [13], 29% in the assay with Mus musculus [14], 30% in the assay on Mus musculus [15] and 37% in the assay on Mus musculus [16].
Turning to `O=C(O)Cc1ccccc1Nc1c(Cl)cccc1Cl` [DICLOFENAC], the Activity in the assay on Mus musculus [1] stood at 33%; with Mus musculus [2] it was 46%; in the assay with Mus musculus [3] it was 55%; with Mus musculus [4] it was 62%; in the assay with Mus musculus [5], 39%; in the assay with Rattus norvegicus [6], 32%. Also, the Activity in the assay with Rattus norvegicus [7] worked out at 38%; in the assay with Rattus norvegicus [8], 39%; with Rattus norvegicus [9] it was 33%; in the assay with Rattus norvegicus [10], 45%; in the assay with Rattus norvegicus [11], 52%; with Rattus norvegicus [12] it was 60%. Moreover, the Activity came to 42% with Rattus norvegicus [13], 37% in the assay with Mus musculus [14], 43% in the assay on Mus musculus [15] and 45% in the assay on Mus musculus [16].
On to `CC/C(C)=N/Nc1nc2ccccc2c(=O)n1-c1ccccc1`, for which the Activity with Mus musculus [1] is 31%; in the assay with Mus musculus [2], 55%; in the assay with Mus musculus [3] it was 59%; in the assay with Mus musculus [4], 61%; in the assay with Mus musculus [5] it was 42%; with Rattus norvegicus [6], 32%. For the same compound, the Activity in the assay on Rattus norvegicus [7] amounted to 36%; in the assay with Rattus norvegicus [8], 37%; in the assay on Rattus norvegicus [9], 26%; with Rattus norvegicus [10] it was 38%; in the assay on Rattus norvegicus [11], 45%; in the assay with Rattus norvegicus [12], 47%. For the same compound, the Activity stood at 36% in the assay on Rattus norvegicus [13], 41% in the assay with Mus musculus [14], 43% with Mus musculus [15] and 50% in the assay with Mus musculus [16].
